Reference: ChEMBL document CHEMBL4007452, “Discovery of an Orally Selective Inhibitor of Signal Transducer and Activator of Transcription 3 Using Advanced Multiple Ligand Simultaneous Docking” (J Med Chem, 2017)
Active and inactive are the calls of the source. No cut-off for these calls is given here.

Experiments:
[1] = target: T1, Signal transducer and activator of transcription 1-alpha/beta (Homo sapiens) (UniProt P42224); assay: Inhibition of STAT1 in human MDA-MB-231 cells assessed as reduction in CDK2 mRNA level at 5 to 10 uM by RT-PCR analysis; assay type: cell-based
T1 sequence (whole entry): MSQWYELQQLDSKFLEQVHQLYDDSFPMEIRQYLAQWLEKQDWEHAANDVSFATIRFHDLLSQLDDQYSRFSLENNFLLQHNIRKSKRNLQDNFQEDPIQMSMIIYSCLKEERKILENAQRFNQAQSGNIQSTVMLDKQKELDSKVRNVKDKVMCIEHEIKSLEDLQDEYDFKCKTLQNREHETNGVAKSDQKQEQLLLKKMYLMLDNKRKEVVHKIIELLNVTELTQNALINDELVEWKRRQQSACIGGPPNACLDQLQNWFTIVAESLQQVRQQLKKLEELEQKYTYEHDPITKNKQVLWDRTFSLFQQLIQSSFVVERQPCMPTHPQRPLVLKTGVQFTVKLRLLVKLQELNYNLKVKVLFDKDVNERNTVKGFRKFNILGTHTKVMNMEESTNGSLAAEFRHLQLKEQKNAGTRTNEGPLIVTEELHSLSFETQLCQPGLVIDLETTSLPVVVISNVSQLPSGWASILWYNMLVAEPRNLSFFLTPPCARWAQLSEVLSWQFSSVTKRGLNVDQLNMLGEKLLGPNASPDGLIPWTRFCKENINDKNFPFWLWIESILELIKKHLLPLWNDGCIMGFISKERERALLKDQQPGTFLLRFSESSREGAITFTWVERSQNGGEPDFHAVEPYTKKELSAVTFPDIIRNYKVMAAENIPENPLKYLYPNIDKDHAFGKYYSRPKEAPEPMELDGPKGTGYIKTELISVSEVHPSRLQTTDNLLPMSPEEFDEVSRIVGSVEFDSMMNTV
Summary of the method: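 Total RNA was extracted from treated MDA-MB-231 cells and 1 µg reverse-transcribed. qPCR ran 95 °C 5 min, then 40 cycles of 95 °C 10 s, 60 °C 15 s and 72 °C 15 s, followed by a melt curve from 60 to 95 °C.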

MDA-MB-231 [2] = assay: Antiproliferative activity against human MDA-MB-231 cells after 24 hrs by MTT assay; assay type: functional, cell-based; conditions: MDA-MB-231, 24 h
Summary of the method: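 Cells were seeded at 3000 per well and incubated 24 h at 37 °C. Compounds were added in triplicate with 10% FBS: 0.1-10 or 0.1-20 µM for cancer lines, 3.125-400 µM for MCF-10A. Viability was read by MTT absorbance at 595 nm, with IC50 fitted from the curves. DMSO stocks were 20 mM.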

Mus musculus [3] = assay: Toxicity in BALB/c nude mouse xenografted with human MDA-MB-231 cells assessed as liver damage at 2.5 to 10 mg/kg, po qd administered for 32 days by H&E staining based light microscopy; assay type: organism-based; conditions: in vivo, 768 h
Summary of the method: (§1)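 6-week-old female athymic SPF BALB/c nude mice received 5 x 10^6 MDA-MB-231 cells s.c. in the flank. Oral treatment began once tumors reached about 100 mm3, with 8 mice per group and a saline vehicle control. […] Treatment lasted 32 days. Heart, liver, spleen, lung and kidney were fixed 48 h in 10% neutral-buffered formaldehyde, paraffin-embedded, cut at 5 µm, H&E-stained and examined by light microscopy.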

MDA-MB-231 [4] = assay: Anticancer activity against human MDA-MB-231 cells xenografted in BALB/c nude mouse assessed as reduction in tumor volume at 10 mg/kg, po qd administered for 32 days; assay type: functional; set-up: scale not given: the % may be the effect or the level left
Summary of the method: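 Female athymic BALB/c nude mice, 6 weeks old, bearing s.c. flank MDA-MB-231 xenografts (5 x 10^6 cells). Dosing began at about 100 mm3 tumor volume; 8 mice per group, one tumor each. Drug was given orally in saline, with a saline vehicle control, for 32 days. Caliper L and W measured every other day; volume = 0.5236×L×W².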

Mus musculus [5] = assay: Toxicity in BALB/c nude mouse xenografted with human MDA-MB-231 cells assessed as kidney damage at 2.5 to 10 mg/kg, po qd administered for 32 days by H&E staining based light microscopy; assay type: organism-based; conditions: in vivo, 768 h; summary of the method: as §1
Mus musculus [6] = assay: Toxicity in BALB/c nude mouse xenografted with human MDA-MB-231 cells assessed as lung damage at 2.5 to 10 mg/kg, po qd administered for 32 days by H&E staining based light microscopy; assay type: organism-based; conditions: in vivo, 768 h; summary of the method: as §1
Rattus norvegicus [7] = assay: AUMC (0 to t) in Sprague-Dawley rat plasma at 1 mg/kg, iv measured after 24 hrs by UPLC analysis; assay type: ADME, organism-based; conditions: in vivo
Summary of the method: (§2)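 Rat plasma sampled from 2 min to 24 h after a single i.v. (1 mg/kg) or p.o. (10 mg/kg) dose. Parameters were derived from the concentration-time profiles. The bioanalytical method was validated to FDA guidelines for selectivity, linearity, LLOQ, accuracy, precision, recovery, matrix effect and stability.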

Rattus norvegicus [8] = assay: AUMC (0 to infinity) in Sprague-Dawley rat plasma at 10 mg/kg, po measured after 24 hrs by UPLC analysis; assay type: ADME, organism-based; conditions: in vivo; summary of the method: as §2
Mus musculus [9] = assay: In vivo inhibition of STAT3 in po dosed BALB/c nude mouse xenografted with human MDA-MB-231 assessed as reduction in p-STAT3 level administered as qd for 32 days by DAB-staining based IHC analysis; assay type: functional, organism-based
Summary of the method: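 Fixed sections of MDA-MB-231 xenograft tumors from orally dosed nude mice were immunostained for p-STAT3, with positive cells visualized by DAB.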

Mus musculus [10] = assay: Toxicity in BALB/c nude mouse xenografted with […] S180 cells assessed as body weight loss at 5 mg/kg, po after 21 days relative to vehicle control; assay type: organism-based; conditions: in vivo, 504 h
[11] = target: T1, Signal transducer and activator of transcription 1-alpha/beta (Homo sapiens); assay: Binding affinity to STAT1 (unknown origin) after 30 mins by fluorescence polarization assay
Summary of the method: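 A competitive fluorescence polarization assay measured displacement of fluorescent phosphopeptide from the SH2 domain of purchased STAT1 or STAT5 protein, using the corresponding peptides.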

[12] = MRT (0 to infinity) in Sprague-Dawley rat plasma at 10 mg/kg, po measured after 24 hrs by UPLC analysis; assay type: ADME, organism-based; summary of the method: as §2
[13] = Selectivity ratio of IC50 for human MCF-10A cells to IC50 for human MDA-MB-231 cells
Summary of the method: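 MTT viability assay. MCF-10A was grown in RPMI-1640 and MDA-MB-231 in DMEM, each with 10% FBS. Cells were seeded at 3000 per well and left 24 h at 37 °C. Compound was then added in triplicate with 10% FBS, at 0.1-10 µM for the cancer cells and 3.125-400 µM for MCF-10A. Absorbance was read at 595 nm. The ratio is IC50 for MCF-10A over IC50 for MDA-MB-231.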

[14] = target: T2, Signal transducer and activator of transcription 3 (Homo sapiens, UniProt P40763); conditions: 5 to 10 uM
[15] = target: T2, Signal transducer and activator of transcription 3; conditions: 5 uM

T2 sequence (P40763 whole entry): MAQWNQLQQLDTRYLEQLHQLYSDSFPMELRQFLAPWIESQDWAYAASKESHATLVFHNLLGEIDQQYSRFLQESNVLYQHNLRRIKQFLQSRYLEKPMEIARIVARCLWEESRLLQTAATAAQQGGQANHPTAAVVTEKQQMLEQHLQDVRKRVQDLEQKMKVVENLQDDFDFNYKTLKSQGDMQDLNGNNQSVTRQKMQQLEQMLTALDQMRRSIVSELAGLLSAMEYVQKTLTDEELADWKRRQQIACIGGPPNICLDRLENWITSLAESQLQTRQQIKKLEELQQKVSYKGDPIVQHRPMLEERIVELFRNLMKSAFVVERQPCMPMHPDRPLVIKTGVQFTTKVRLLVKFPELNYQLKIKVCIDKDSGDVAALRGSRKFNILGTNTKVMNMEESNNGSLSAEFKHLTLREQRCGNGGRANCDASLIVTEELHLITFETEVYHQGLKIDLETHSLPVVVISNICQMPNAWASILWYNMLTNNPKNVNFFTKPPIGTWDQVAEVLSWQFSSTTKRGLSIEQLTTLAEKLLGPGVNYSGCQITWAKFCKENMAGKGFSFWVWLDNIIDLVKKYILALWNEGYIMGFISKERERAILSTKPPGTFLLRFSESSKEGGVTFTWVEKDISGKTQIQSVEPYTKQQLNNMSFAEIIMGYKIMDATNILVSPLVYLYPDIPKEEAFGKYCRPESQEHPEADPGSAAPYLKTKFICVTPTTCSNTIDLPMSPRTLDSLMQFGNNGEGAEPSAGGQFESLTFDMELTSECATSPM

Q: For NS(=O)(=O)c1cccc2c1C(=O)C=C(Nc1ccccc1N1CCNCC1)C2=O, which inhibition [1] is on record?
A: inactive

Q: What about the IC50 (MDA-MB-231 [2]) of the same compound?
A: 700 nM

Q: And the Activity (Mus musculus [3])?
A: Non-Toxic

Q: And the Activity (MDA-MB-231 [4])?
A: 70%

Q: And the Activity (Mus musculus [5])?
A: Non-Toxic

Q: What about the Activity (Mus musculus [6]) of the same compound?
A: Non-Toxic

Q: And the AUMCt (Rattus norvegicus [7])?
A: 109.3 hr2.ng/ml

Q: What about the AUMC (Rattus norvegicus [8]) of the same compound?
A: 2002.1 hr2.ng/ml

Q: What about the inhibition (Mus musculus [9]) of the same compound?
A: Dose-dependent effect

Q: What about the Activity (Mus musculus [10]) of the same compound?
A: 1.68%

Q: And the Activity [11]?
A: inactive

Q: And the MRT inf [12]?
A: 2.25 h

Q: What about the “Ratio IC50” value [13] of the same compound?
A: 184

Q: What about the inhibition [14] of the same compound?
A: Active

Q: What about the inhibition [15] of the same compound?
A: Active
